Reference: ChEMBL document CHEMBL3352570, “ST7612AA1, a thioacetate-ω(γ-lactam carboxamide) derivative selected from a novel generation of oral HDAC inhibitors” (J Med Chem, 2014)
pIC50: −log10 of the molar value.

What was measured:
Histone deacetylase 1 = Histone deacetylase 1 (Homo sapiens, UniProt Q13547); experiment: Inhibition of HDAC1 (unknown origin) using fluorogenic tetrapeptide RHKK(Ac) substrate by fluorescence assay
Mus musculus = experiment: Toxicity in human HCT116 cells xenografted athymic nude mouse assessed as body weight loss at 100 mg/kg, po qd for 5 days a week for 3 weeks; assay type: organism-based, HCT-116; parameters: dose 100 mg/kg, route oral; conditions: in vivo
Summary of the method: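 Nude mice (female, athymic, 5–6 weeks) carried sc right-flank xenografts of 5 × 10⁶ cells per 100 μL. Oral treatment once daily started 3 days after inoculation.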

Histone deacetylase 3 = Histone deacetylase 3 (Homo sapiens, UniProt O15379); experiment: Inhibition of HDAC3 (unknown origin) using fluorogenic tetrapeptide RHKK(Ac) substrate by fluorescence assay
[1] = molecular target: T1, Polyamine deacetylase HDAC10 (Homo sapiens, UniProt Q969S8); experiment: Inhibition of HDAC10 (unknown origin) using fluorogenic tetrapeptide RHKK(Ac) substrate by fluorescence assay
T1 sequence (Q969S8 whole entry): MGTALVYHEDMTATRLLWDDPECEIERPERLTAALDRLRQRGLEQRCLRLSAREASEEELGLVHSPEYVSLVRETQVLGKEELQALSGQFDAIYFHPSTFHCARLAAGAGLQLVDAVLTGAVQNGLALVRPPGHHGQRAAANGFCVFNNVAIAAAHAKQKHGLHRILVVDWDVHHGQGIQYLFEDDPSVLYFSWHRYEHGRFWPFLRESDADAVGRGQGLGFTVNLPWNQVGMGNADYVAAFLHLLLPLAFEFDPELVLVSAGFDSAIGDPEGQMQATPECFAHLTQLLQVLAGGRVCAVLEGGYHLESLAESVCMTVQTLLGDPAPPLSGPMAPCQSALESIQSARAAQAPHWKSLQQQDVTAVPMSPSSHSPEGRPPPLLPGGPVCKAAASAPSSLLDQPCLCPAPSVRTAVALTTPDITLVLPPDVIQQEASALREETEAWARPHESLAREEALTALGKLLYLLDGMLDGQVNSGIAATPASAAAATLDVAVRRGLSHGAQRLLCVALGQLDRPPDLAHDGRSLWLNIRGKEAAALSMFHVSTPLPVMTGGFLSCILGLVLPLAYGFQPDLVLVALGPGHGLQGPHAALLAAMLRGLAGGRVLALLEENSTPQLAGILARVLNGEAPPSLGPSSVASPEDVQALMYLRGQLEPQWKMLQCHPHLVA

[2] = Efflux ratio of permeability from apical to basolateral side to basolateral to apical side of human Caco2 cells; assay type: ADME, cell-based; conditions: caco-2
Summary of the method: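 Caco-2 monolayers; the efflux ratio is flux in the apical-to-basolateral direction over flux in the basolateral-to-apical direction. Means of at least three experiments.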

Histone deacetylase 2 = Histone deacetylase 2 (Homo sapiens, UniProt Q92769); experiment: Inhibition of HDAC2 (unknown origin) using fluorogenic tetrapeptide RHKK(Ac) substrate by fluorescence assay
Histone deacetylase 11 = molecular target: T2, Histone deacetylase 11 (Homo sapiens, UniProt Q96DB2); experiment: Inhibition of HDAC11 (unknown origin) using fluorogenic tetrapeptide RHKK(Ac) substrate by fluorescence assay
T2 sequence (Q96DB2 whole entry): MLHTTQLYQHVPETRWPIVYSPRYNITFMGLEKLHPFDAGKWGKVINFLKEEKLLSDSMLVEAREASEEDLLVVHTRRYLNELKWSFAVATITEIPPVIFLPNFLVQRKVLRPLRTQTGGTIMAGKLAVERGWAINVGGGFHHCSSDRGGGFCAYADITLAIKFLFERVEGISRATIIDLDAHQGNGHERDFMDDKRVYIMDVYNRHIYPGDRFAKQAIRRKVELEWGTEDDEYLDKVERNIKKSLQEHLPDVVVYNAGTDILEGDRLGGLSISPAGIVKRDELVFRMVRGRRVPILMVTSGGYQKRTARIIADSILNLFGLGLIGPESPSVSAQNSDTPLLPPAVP

[3] = Antitumor activity against human HCT116 cells xenografted in athymic nude mouse assessed as tumor volume inhibition at 100 mg/kg, po qd for 5 days a week for 3 weeks; assay type: functional; conditions: HCT-116
Summary of the method: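 Female athymic nude mice, 5–6 weeks old, were inoculated sc in the right flank with 5 × 10⁶ exponentially growing tumor cells per 100 μL. Oral dosing once daily began 3 days after tumor injection, in Solutol HS15 diluted 1/20 in water. Tumor volume inhibition was calculated as TVI% = 100 − [(mean TV treated/mean TV control) × 100].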

[4] = Half life in human hepatocytes at 5 uM by LCMS/MS analysis; assay type: ADME, cell-based, Hepatocyte
Summary of the method: (§1)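 Incubation in human hepatocytes. […] Values are means of at least three experiments.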

[5] = Intrinsic clearance in human hepatocytes assessed per million cells at 5 uM by LCMS/MS analysis; assay type: ADME, cell-based, Hepatocyte; conditions: read-out: CLH; summary of the method: as §1
Histone deacetylase 8 = molecular target: T3, Histone deacetylase 8 (Homo sapiens, UniProt Q9BY41); experiment: Inhibition of HDAC8 (unknown origin) using fluorogenic tetrapeptide RHK(Ac)K(Ac) substrate by fluorescence assay
T3 sequence (Q9BY41 whole entry): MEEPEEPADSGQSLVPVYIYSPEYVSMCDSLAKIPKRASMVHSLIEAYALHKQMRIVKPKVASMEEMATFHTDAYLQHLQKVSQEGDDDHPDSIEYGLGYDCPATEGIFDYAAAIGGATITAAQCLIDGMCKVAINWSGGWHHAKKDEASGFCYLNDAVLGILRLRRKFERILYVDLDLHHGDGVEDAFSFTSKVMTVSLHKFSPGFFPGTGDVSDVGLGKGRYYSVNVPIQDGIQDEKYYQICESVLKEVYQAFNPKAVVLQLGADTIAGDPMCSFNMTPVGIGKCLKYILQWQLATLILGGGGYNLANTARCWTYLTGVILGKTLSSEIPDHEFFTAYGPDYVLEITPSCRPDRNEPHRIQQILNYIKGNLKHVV

[6] = Efflux ratio of permeability from apical to basolateral side to basolateral to apical side of human Caco2 cells in presence of digoxin; assay type: ADME, cell-based; conditions: caco-2
Summary of the method: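 Caco-2 AB/BA flux ratio measured with digoxin coincubated with test and reference compounds. Means of at least three experiments.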

[7] = molecular target: T4, Cholecystokinin receptor type A (Homo sapiens) (UniProt P32238); experiment: Inhibition of human CCK1 at 10 uM by radioligand displacement assay
T4 sequence (whole entry): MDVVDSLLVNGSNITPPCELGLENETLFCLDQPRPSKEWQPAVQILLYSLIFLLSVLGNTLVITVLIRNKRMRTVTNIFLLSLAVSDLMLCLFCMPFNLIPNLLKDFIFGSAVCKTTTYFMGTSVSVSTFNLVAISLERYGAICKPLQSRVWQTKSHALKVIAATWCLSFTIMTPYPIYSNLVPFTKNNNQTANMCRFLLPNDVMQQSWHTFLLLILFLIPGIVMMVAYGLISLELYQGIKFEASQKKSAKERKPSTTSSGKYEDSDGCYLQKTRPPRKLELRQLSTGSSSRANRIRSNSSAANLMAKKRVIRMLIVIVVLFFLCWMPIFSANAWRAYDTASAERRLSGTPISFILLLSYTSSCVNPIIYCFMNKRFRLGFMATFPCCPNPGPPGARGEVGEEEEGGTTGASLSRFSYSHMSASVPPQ
Summary of the method: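 Tested at 10⁻⁵ M within a 40-target panel of receptors, ion channels and enzymes. Read-out was percent displacement of a radiolabeled reference ligand.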

Chain of Histone deacetylase 3 (O15379 whole entry): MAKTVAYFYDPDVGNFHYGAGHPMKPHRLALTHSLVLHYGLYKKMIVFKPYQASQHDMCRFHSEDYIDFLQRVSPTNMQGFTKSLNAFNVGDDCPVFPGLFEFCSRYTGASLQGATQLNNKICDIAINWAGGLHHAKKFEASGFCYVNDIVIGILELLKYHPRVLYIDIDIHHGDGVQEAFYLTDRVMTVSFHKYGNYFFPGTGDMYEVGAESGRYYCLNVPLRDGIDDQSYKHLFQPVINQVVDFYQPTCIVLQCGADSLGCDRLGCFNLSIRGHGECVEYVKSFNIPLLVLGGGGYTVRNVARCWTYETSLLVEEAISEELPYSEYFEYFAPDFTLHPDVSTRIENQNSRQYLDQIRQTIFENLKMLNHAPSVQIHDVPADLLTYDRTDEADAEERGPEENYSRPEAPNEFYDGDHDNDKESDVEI
Chain of Histone deacetylase 2 (Q92769 whole entry): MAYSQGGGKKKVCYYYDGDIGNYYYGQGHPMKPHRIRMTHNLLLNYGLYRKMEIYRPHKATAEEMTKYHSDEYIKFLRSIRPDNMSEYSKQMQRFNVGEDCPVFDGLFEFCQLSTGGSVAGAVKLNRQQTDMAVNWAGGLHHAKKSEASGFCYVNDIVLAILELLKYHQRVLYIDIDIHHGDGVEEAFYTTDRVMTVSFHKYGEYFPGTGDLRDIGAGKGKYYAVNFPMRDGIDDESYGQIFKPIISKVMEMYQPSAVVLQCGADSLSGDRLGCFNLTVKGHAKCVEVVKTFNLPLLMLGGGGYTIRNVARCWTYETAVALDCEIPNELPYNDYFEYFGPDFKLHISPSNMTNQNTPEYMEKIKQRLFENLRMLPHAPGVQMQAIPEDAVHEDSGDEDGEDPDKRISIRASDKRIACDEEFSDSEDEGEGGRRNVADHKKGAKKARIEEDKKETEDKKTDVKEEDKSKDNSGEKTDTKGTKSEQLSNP
Chain of Histone deacetylase 1 (Q13547 whole entry): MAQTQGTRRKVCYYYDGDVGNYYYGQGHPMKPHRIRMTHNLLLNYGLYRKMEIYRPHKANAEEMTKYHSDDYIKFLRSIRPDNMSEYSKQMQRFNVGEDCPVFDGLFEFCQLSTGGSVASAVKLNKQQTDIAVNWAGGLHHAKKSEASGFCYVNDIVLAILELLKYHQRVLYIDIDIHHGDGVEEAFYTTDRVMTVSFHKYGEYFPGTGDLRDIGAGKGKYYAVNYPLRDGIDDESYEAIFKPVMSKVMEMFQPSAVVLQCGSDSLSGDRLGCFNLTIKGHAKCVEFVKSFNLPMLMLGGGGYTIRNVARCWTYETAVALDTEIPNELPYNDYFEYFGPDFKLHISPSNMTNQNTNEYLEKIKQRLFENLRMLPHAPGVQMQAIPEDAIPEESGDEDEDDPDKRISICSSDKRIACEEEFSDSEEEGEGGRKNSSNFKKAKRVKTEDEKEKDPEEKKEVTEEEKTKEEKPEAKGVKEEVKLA

pIC50 (Histone deacetylase 1): 7.89 | pIC50 (Histone deacetylase 3): 8.30 | pIC50 [1]: 7.96 | Ratio [2]: 5.2 | pIC50 (Histone deacetylase 2): 7.11 | pIC50 (Histone deacetylase 11): 7.85 | half-life at 5 µM [4]: 45 min | hepatocyte CLint at 5 µM [5]: 15.4 µL/min/1e6 cells | pIC50 (Histone deacetylase 8): 6.55 | Ratio [6]: 3.6 | inhibition [7]: 45%
Compound: O=C1CC[C@@H](C(=O)N[C@H](CCCCCS)C(=O)Nc2ccccc2)N1
Activity (Mus musculus): 3% | inhibition in vivo at 100 mg/kg [3]: 27%
